The values that follow come from ChEMBL document CHEMBL1141765, “Alkaloids from Alangium javanicum and Alangium grisolleoides that mediate Cu2+-dependent DNA strand scission” (J Nat Prod, 2005).

Where “and” joins values, the source holds several entries; their conditions need not be identical. Identical values can stand only once.

The subject of assay [1] is Escherichia coli. The experiment in a line: Induction of DNA strand scission activity against Escherichia coli pSP64 assessed as form 2 DNA levels at 200 uM after 2 hrs by electrophoresis in presence of equimolar amount of Cu2+.
For assay [2], the system named is Escherichia coli. Nature of the assay: Induction of DNA strand scission activity against Escherichia coli pSP64 assessed as form 2 DNA levels at 10 uM after 2 hrs by electrophoresis in presence of equimolar amount of Cu2+.
The test system of assay [3] is Escherichia coli. The experiment in a line: Induction of DNA strand scission activity against Escherichia coli pSP64 assessed as form 2 DNA levels at 100 uM after 2 hrs by electrophoresis in presence of equimolar amount of Cu2+.
For assay [4], the system named is Escherichia coli. The experiment in a line: Induction of DNA strand scission activity against Escherichia coli pBR322 assessed as form 2 DNA levels at 10 uM after 60 mins by electrophoresis in presence of 20 uM Cu2+. The class given is functional. The method in brief:
(§1)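 Supercoiled pBR322 plasmid DNA (500 ng) was incubated with compound, with or without 20 µM Cu2+, in 10 mM Tris-HCl, pH 8.0. Compound came from DMSO, final DMSO ≤5%. Incubation was 37 °C for 60 min. Blank (DNA only) and Cu2+-only controls were included. Samples were run on 1.0% agarose gels with ethidium bromide in TBE, pH 8.3. Form I→Form II conversion was quantified by gel densitometry.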

The test system of assay [5] is Escherichia coli. The experiment in a line: Induction of DNA strand scission activity against Escherichia coli pBR322 assessed as form 2 DNA levels at 100 uM after 60 mins by electrophoresis in presence of 20 uM Cu2+. The class given is functional. The method in brief:
as §1

For assay [6], the system named is Escherichia coli. Nature of the assay: Induction of DNA strand scission activity against Escherichia coli pBR322 assessed as form 2 DNA levels at 200 uM after 60 mins by electrophoresis in presence of 20 uM Cu2+. Format: functional. Summed up:
as §1

Assay [7] concerns Escherichia coli. Nature of the assay: Induction of DNA strand scission activity against Escherichia coli pBR322 assessed as form 2 DNA levels at 25 uM after 60 mins by electrophoresis in presence of 20 uM Cu2+. The class given is functional. Summed up:
as §1

Assay [8] relates to Escherichia coli. Nature of the assay: Induction of DNA strand scission activity against Escherichia coli pBR322 assessed as form 2 DNA levels at 200 uM after 60 mins by electrophoresis in absence of 20 uM Cu2+. The class given is functional. The method in brief:
as §1

Assay [9] relates to Escherichia coli. The experiment in a line: Induction of DNA strand scission activity against Escherichia coli pBR322 assessed as form 2 DNA levels at 50 uM after 60 mins by electrophoresis in presence of 20 uM Cu2+. Format: functional. The method in brief: as §1
For assay [10], the system named is Escherichia coli. Nature of the assay: Induction of DNA strand scission activity against Escherichia coli pBR322 assessed as form 2 DNA levels at 500 uM after 60 mins by electrophoresis in absence of 20 uM Cu2+. Format: functional. Summed up: as §1
In assay [11] the test system is Escherichia coli. Nature of the assay: Induction of DNA strand scission activity against Escherichia coli pBR322 assessed as form 2 DNA levels at 500 uM after 60 mins by electrophoresis in presence of 20 uM Cu2+. The class given is functional. Summed up:
as §1

On to `C=C[C@H]1[C@H](O[C@@H]2O[C@H](CO)[C@@H](O)[C@H](O)[C@H]2O)OC=C2C(=O)N3CC[C@]4(C(=O)Nc5ccccc54)[C@H]3C[C@H]21`, for which the Activity with Escherichia coli [1] turned out to be 7%; in the assay on Escherichia coli [2] it was 0%; in the assay on Escherichia coli [3], 5%.

Take `C=C[C@H]1[C@H](O[C@@H]2O[C@H](CO)[C@@H](O)[C@H](O)[C@H]2O)OC=C2C(=O)N3CC[C@@]4(C(=O)Nc5ccccc54)[C@H]3C[C@H]21`: the Activity was 43% and 35% in the assay on Escherichia coli [1]; 0% with Escherichia coli [2]; 28% and 16% with Escherichia coli [3]; 10% with Escherichia coli [4]; 29% in the assay on Escherichia coli [5]; 58% in the assay with Escherichia coli [6]. Further, the figures for the Activity in the assay with Escherichia coli [7], in the assay with Escherichia coli [8] and with Escherichia coli [9] were 16%, 3% and 20%, respectively.

On to `C=C[C@H]1[C@H](O[C@@H]2O[C@H](CO)[C@@H](O)[C@H](O)[C@H]2O)OC=C2C(=O)N3CCc4cc(OC)c(O)cc4[C@H]3C[C@H]21`, for which the Activity in the assay with Escherichia coli [10] worked out at 3%; in the assay with Escherichia coli [4], 14%; in the assay on Escherichia coli [5], 25%; with Escherichia coli [11], 42%; with Escherichia coli [6], 30%; with Escherichia coli [9] it was 18%.
